This is a sample that favours compounds with a hit; in the whole collection about 1.2% have one here.
Diaphorase act: compounds boosting diaphorase resazurin reduction – biochemical, uHTS, resorufin fluorescence, counter-screen for diaphorase-coupled primary assays, primary screen | Diaphorase/resazurin coupled assay, 16 min; active compounds read high; 1 = vehicle wells, 0 = NADH-free wells | 190,000 tested, 0.005% active | activation factor at 20 µM | AID 1229, 2008;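 active = diaphorase activity raised at least twofold by the compound at 20 µM; inactive = activation factor below 2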
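Material: purified diaphorase enzyme from Clostridium kluyveri / Medium: HEPES pH 7.4 buffer with MgCl2 and Tween 20 / Schedule: enzyme reaction of 16 min at room temperature / Measured by: resorufin fluorescence, excitation 544 nm, emission 590 nm / Evaluation: rise in resorufin formation, marking diaphorase activation or chemical reduction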
PMI activator: activators of human PMI, primary screen, biochemical, fluorescence intensity, near-Km mannose 6-phosphate | Mannose-6-phosphate isomerase (Homo sapiens), P34949 | purified human PMI, coupled resazurin fluorescence, 20 min; active compounds read high; 1 = vehicle control, 0 substrate-free wells | activation factor at 20 µM | 190,000 tested, 0.005% active | AID 1214, 2008;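 active = activation factor of 2 or more at 20 µM, relative to plate controls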
Target sequence (P34949 whole entry, looked up): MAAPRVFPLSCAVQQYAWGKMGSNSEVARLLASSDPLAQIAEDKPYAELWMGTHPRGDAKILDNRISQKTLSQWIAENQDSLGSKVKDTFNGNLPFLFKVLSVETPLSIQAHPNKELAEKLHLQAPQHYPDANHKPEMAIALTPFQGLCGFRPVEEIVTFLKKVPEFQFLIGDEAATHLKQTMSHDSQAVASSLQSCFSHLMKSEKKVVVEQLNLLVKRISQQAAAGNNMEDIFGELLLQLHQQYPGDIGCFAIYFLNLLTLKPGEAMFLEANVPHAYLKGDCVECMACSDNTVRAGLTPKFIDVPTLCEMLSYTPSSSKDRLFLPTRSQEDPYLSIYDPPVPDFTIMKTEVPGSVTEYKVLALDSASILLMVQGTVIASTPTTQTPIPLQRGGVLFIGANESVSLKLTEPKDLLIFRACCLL
PMI act hi M6P: human PMI activators, high substrate, primary screen, biochemical, fluorescence intensity, near-saturating mannose 6-phosphate; activation factor at 20 µM; AID 1216, 2008; Mannose-6-phosphate isomerase (Homo sapiens), P34949; 190,000 tested, 0.34% active; coupled PMI enzyme assay, resazurin fluorescence, 20 min; active compounds read high; 1 = untreated enzyme, 0 = substrate-free blank;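 active = activation factor of 2 or more at 20 µM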
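Technique: Diaphorase-driven resazurin-to-resorufin fluorescence, excitation 544, emission 590 nm | Assay system: Human PMI in coupled enzyme assay | Times: Enzyme reaction with compound 20 min at room temperature | Medium: HEPES-buffered pH 7.4 with magnesium and detergent | Reagent: Mannose-6-phosphate 1.0 mM (near-saturating) plus 0.22 mM NADP+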
DTT redox prof: compounds producing H2O2 with reducing agent – biochemical, NIH compound library profiling, artefact control for MLSCN library redox annotation, primary screen. 200,000 tested, 0.03% active. DTT-dependent redox cycling H2O2, phenol red/HRP absorbance; 100% = 100 µM peroxide control, 0% = buffer. activation, % at 10 µM;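 active = activation of at least 50% relative to the plate's high and low controls in the primary single-dose screen; inactive = activation below 50%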;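 note: compound incubated with DTT at 0.8 mM final as the reducing agent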
Efa HMGR inh: inhibitors of E. faecalis class II HMGR, primary screen, biochemical, Enterococcus faecalis | purified E. faecalis HMGR, NADPH absorbance 340 nm kinetic | inhibition, % at 10 µM | 190,000 tested, 0.41% active | AID 1066, 2008;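 active = inhibition above a set limit, the median over all tested compounds plus 3 SD, cut at about 9.5% in these data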;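 note: enzyme runs in reverse so mevalonate oxidation gives rising NADPH absorbance; 0% = complete reaction with DMSO and 100% = background rate lacking mevalonate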
p47phox inh: p47phox/p22phox peptide binding inhibitors, primary screen, biochemical, uHTS, NADPH oxidase regulatory subunit; Neutrophil cytosol factor 1 (Homo sapiens), P14598; fluorescence polarization, 2 h; inhibition, % at 24.7 µM; 220,000 tested, 0.53% active; AID 1274, 2008;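 active = inhibition above about 30%, limit read from the data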;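 note: 0% = p47phox with labelled peptide and 100% = labelled peptide alone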
Starred values were filed as active, the others as inactive; x = not tested or not shown; ! = a repeat was not active.

SMILES | Diaphorase act | PMI activator | PMI act hi M6P | DTT redox prof | Efa HMGR inh | p47phox inh
O=S(=O)(NCc1ccccc1)c1ccc(Br)c2nsnc12 | x | x | x | x | x | 4
CCCCC(CC)C(=O)Oc1ccc(O)c(C(C)(C)C)c1 (stereo not given) | 0.8 | 0.8 | 0.8 | -2 | 2 | 1
COC(=O)c1ccc2c(=O)n(Cc3ccco3)c(SCC(=O)Nc3cc(C)on3)nc2c1 | 1 | 1 | 1.1 | -1 | -3 | 0
COc1ccc(C(C)=O)cc1COC(=O)CNC(=O)c1ccc(Cl)cc1 | 1 | 1 | 1 | 0 | -5 | 194*
CCOC(=O)c1c(CSC(=N)N)n(-c2ccc(Br)cc2)c2cc(Br)c(OC(C)=O)cc12 | 1.8 | 0.9 | 1.1 | 0 | 5 | 93*
Cc1ccc(-c2nn(C)c(=O)c3ccccc23)cc1CNC(=O)Cn1nc(-c2ccccc2)c2ccccc2c1=O | 1 | 1 | 1 | -3 | -5 | 41*
COc1ccc(NS(=O)(=O)c2ccc(N3CCOCC3)c(NC(=O)c3ccc(F)cc3)c2)cc1 | 0.9 | 0.9 | 1 | 0 | -5 | -3
Cc1ccc(C2=NNC(c3cccc(F)c3)S2)cc1 (stereo not given) | 1 | 1.7 | 2.1* | 0 | 0 | -39
O=c1sc(/C=N/Nc2ccccc2)c(Cl)n1Cc1ccccc1 | 0.8 | 1.4 | 2.1* | 1 | 3 | -14
C=CCNC(=O)c1onc(CSc2cccc(OC)c2)c1C(=O)O | 1 | 1 | 1 | 18 | -1 | 32*
COCCN=C1Sc2nc3ccc(C)cc3cc2CN1Cc1ccco1 | 1 | 1.6 | 2.1* | 0 | -5 | -5
CC(=O)/C(=N/Nc1ccccc1C)N1CCOCC1 | 0.8 | 1.5 | 2.4* | -6 | -2 | 0
Cc1cc(C(=O)N2CCN(C/C=C/c3ccccc3)CC2)cs1 | 0.9 | 0.9 | 0.9 | 3 | -3 | 54*
CCSc1ncc(/C=N/Nc2ccc(F)cc2)n1C | 0.7 | 1.2 | 2* | -1 | -7 | -10
CC(C)(C)c1cc(OS(C)(=O)=O)ccc1O | 0.9 | 0.9 | 0.8 | -1 | -5 | 32*
CC(=O)NC1C(=O)N=C(SCC(=O)Nc2sc3c(c2C#N)CCCCCC3)NC1=O (stereo not given) | 0.8 | 0.3 | 1.1 | -1 | 9.8* | -14
Cc1ccc(-n2nc(C(=O)O)c(O)cc2=O)cc1 | 0.8 | 0.9 | 1 | -1 | -4 | -5
COc1ccc(N=Nc2nc3ccc(Br)cc3n2C)cc1 | 1.2 | 1.4 | 2.2* | 2 | 1 | -4
CCOc1ccc(NC(=O)C(Cc2ccccc2)N2C(=O)c3cccc4cccc(c34)C2=O)cc1 (stereo not given) | 1 | 1 | 1.1 | 1 | 0 | x
Cc1ccc(/C=C2\SC(=S)N(C3CCS(=O)(=O)C3)C2=O)o1 (stereo not given) | 0.7 | 1 | 0.6 | 0 | -1 | -20
C=C1c2cc(OC)ccc2NC(=O)N1CC | 0.8 | 1.5 | 2* | 0 | -1 | -19
CCOC(=O)C1(C)/C(=N/Nc2cccc(Cl)c2)C(=O)C(=O)N1c1ccccc1 (stereo not given) | 0.8 | 1.4 | 2.3* | 1 | 1 | -17
Cc1ccc(NC(=O)Cn2c(O)c(N=NC(N)=O)c3ccccc32)cc1 | x | x | x | x | x | -11
COc1ccc2nc(C)cc(SCC(=O)N/N=C/c3ccccc3)c2c1 | 0.9 | 0.9 | 1 | 0 | -6 | 20
CCOc1cc2[nH]c(=S)n(CCCCC(=O)NCc3ccco3)c(=O)c2cc1OCC | 1 | 0.9 | 1 | -1 | -1 | 7
SMILES | Diaphorase act | PMI activator | PMI act hi M6P | DTT redox prof | Efa HMGR inh | p47phox inh
Cc1oc(-c2cccs2)[n+]([O-])c1C | 0.9 | 0.9 | 0.9 | 3 | -1 | x
O=C1NC(c2ccccc2)Nc2c1sc(=S)n2-c1ccccc1 (stereo not given) | 0.8 | 1.7 | 2.2* | -1 | 0 | -2
COC(=O)CSc1snnc1-c1ccc(Cl)cc1Cl | 0.8 | 0.9 | 0.9 | 6 | -1 | -1
CCCCOC(=O)c1ccc(NC(=O)Nc2ccc(OC)c(OC)c2)cc1 | 0.8 | 1 | 1 | 0 | -1 | -15
CCCOCCc1nnc(N)s1 | x | x | x | x | x | 1
O=c1[nH]c(C(Cl)Cl)nc2sc3c(c12)CCN(Cc1ccccc1)C3 | 0.8 | 1.8 | 2.6* | 0 | 3 | -46
CC12CC3CC(C)(C1)CC(CN1CCOCC1)(C3)C2 | 1 | 1 | 1.1 | 1 | -2 | 39*
COC(=O)COc1ccc(/C=N/NC(=O)c2ccc(N(Cc3ccccc3)S(C)(=O)=O)cc2)cc1 | 0.9 | 0.8 | 0.9 | 0 | 1 | 55*
O=C(COc1ccc2ccccc2c1)N1CCN(C(=O)c2ccco2)CC1 | 0.9 | 1.2 | 1.1 | 1 | 10* | -3
Oc1[nH]c(=S)sc1C=C1N=c2ccccc2=N1 | x | x | x | x | x | -35
Cc1ccc(-c2noc(CSc3nnc(Cc4ccccc4)n3-c3ccc(Cl)cc3)n2)cc1 | 0.7 | 0.8 | 0.8 | 0 | 18* | -19
COC(=O)N/N=C/c1cn(Cc2ccccc2Cl)c2ccccc12 | 0.8 | 0.8 | 0.8 | 1 | -2 | -7
N/N=C(\Cc1cscn1)c1ccc(O)cc1O | x | x | x | x | x | -7
COc1ccc(C(=O)c2ccccc2)cc1 | 1 | 1.2 | 1.1 | 0 | 3 | -3
CCOC(=O)C1=C(N)N(c2ccccc2Oc2ccccc2)C(=O)C1 | 0.8 | 1 | 1 | 2 | -9 | -11
CCC(C)c1ccc(NC(=O)CN(C)CC(=O)Nc2cccc(OC)c2)cc1 (stereo not given) | 0.9 | 1 | 1 | -2 | -4 | 1
CC(C)Oc1ccc(/C=N/NC(=O)c2ccc(N(Cc3ccccc3)S(C)(=O)=O)cc2)cc1 | 0.8 | 0.8 | 0.9 | 0 | -1 | -8
Cc1ccc(NC(=O)N(Cc2ccco2)Cc2cc3cc(C)cc(C)c3nc2Cl)cc1 | 1 | 0.9 | 1 | 3 | 4 | 160*
CCC(=O)N1CCc2cc(S(=O)(=O)CCC(=O)Nc3ccc(C)cn3)ccc21 | 1 | 1.1 | 1 | -3 | -5 | 5
O=C(N/N=C/c1ccc([N+](=O)[O-])o1)c1cc2c(ccc3ccccc32)o1 | 0.8 | 1.3 | 1.1 | -1 | -2 | 30*
CN1CCN(C2=Nc3ccccc3Oc3ccc(Cl)cc32)CC1 | 0.9 | 1.1 | 1.1 | -1 | -14 | 38*!
CCOC(=O)c1cc(-c2ccccc2)sc1NC(=O)C(C)OC(=O)c1cccnc1Cl (stereo not given) | 0.8 | 0.7 | 0.9 | 0 | -1 | -16

Screens (PubChem)
